Compound activity (PubChem)
Most compounds without a hit are left out; they make up all but 3.6% or so of the library.
PAFAH2 FP inh – inhibitors of human PAFAH2 | Q99487 | recombinant PAFAH2, FP-rhodamine activity probe, fluorescence polarization | inhibition, % at 3.39 µM | 340,000 compounds, 0.99% hits;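 active = inhibition above the mean over all tested compounds plus 3 SD, cut at about 30% in these data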;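 also: inhibitors block probe labeling of enzyme so polarization drops; 0% = enzyme with DMSO and 100% = wells lacking PAFAH2 protein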
PAFAH1B3 inh – PAFAH1B3 (human) inhibition | inhibition, % at 3.39 µM | 340,000 compounds, 0.28% hits | recombinant PAFAH1B3, FP-rhodamine probe, fluorescence polarization | Q15102;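 active = inhibition above the screen-wide average of all tested compounds plus 3 SD, cut at about 25% in these data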;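 also: 0% = enzyme with DMSO only and 100% = wells lacking PAFAH1B3 protein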
IMP-1 inh – blocks Pseudomonas aeruginosa IMP-1 metallo-beta-lactamase; purified IMP-1, nitrocefin hydrolysis, epi-absorbance fluorescence; inhibition, % at 5.6 µM; 290,000 compounds, 0.45% hits; AID 1556;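 active = inhibition above the mean plus 3 SD of all compounds in the same screening run, cut at about 4.5% in these data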;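 also: 0% = IMP-1 with DMSO and 100% = DMSO wells lacking enzyme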
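System: Purified recombinant IMP-1 metallo-beta-lactamase enzyme | Measured by: Fluorescence quenching readout, ex 480/em 530 nm | Replication: Singlicate | Incubation: 15 min preincubation plus 25 min reaction at 25 °C | Evaluation: Percent inhibition from optical density relative to buffer-blank wells | Benchmarks: DMSO with and without IMP-1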
pPAFAH inh – inhibitors of human plasma PAF acetylhydrolase (pPAFAH). inhibition, % at 3.39 µM. Q13093. 330,000 compounds, 1.5% hits. AID 463082. recombinant pPAFAH, FP-rhodamine probe fluorescence polarization;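 active = inhibition above the mean inhibition across the screen plus 3 SD, cut at about 25% in these data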;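 also: inhibitors block binding of the rhodamine activity-based probe so polarization drops; 0% = enzyme with DMSO and 100% = wells lacking pPAFAH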
Target sequence (Q13093 whole entry, looked up): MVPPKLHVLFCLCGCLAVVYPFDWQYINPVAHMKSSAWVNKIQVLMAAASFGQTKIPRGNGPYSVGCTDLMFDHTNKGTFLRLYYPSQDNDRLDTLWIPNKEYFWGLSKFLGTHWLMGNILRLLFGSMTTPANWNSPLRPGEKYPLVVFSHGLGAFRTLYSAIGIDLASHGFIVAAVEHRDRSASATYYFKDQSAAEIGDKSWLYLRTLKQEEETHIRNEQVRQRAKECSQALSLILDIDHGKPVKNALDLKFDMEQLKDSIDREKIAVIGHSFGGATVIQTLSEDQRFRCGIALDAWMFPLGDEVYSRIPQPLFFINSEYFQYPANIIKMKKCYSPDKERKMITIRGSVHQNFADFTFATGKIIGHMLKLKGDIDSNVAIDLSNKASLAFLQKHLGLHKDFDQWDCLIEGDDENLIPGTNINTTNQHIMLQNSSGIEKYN
VIM-2 inh – blocks Pseudomonas aeruginosa VIM-2 metallo-beta-lactamase. purified VIM-2, nitrocefin hydrolysis, epi-absorbance fluorescence. inhibition, % at 5.6 µM. 290,000 compounds, 0.89% hits. AID 1527;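 active = inhibition above the mean of all tested compounds plus 3 SD, cutoff set per screening run, cut at about 7.5% in these data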;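 also: red hydrolysis product quenches plate fluorescence so inhibitors raise well fluorescence; 0% = enzyme with DMSO and 100% = DMSO without enzyme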
PAFAH1B2 inh – inhibitors of human PAFAH1B2 | 340,000 compounds, 1.2% hits | recombinant PAFAH1B2, FP-rhodamine activity probe, fluorescence polarization | AID 492953 | inhibition, % at 3.39 µM;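 active = inhibition above the mean of all tested compounds plus 3 SD, cut at about 24% in these data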;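 also: 0% = enzyme with DMSO and 100% = wells lacking PAFAH1B2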
* = called active by the depositor; . = no result shown.

SMILES	PAFAH2 FP inh	PAFAH1B3 inh	IMP-1 inh	pPAFAH inh	VIM-2 inh	PAFAH1B2 inh
CCN(C[C@H]1N[C@@](CC)(C(=O)OC)[C@H]2C(=O)N(C)C(=O)[C@@H]12)S(=O)(=O)c1ccccc1	6	12	.	4	.	2
O=C(CNC(=O)c1cc2c(n(-c3ccccc3)c1=O)CCCC2=O)c1ccccc1	-5	-2	-4	6	-3	0
CC1CCN(C(=O)COC(=O)c2ccc([N+](=O)[O-])o2)CC1	0	12	.	28*	.	7
O=C(NN=C1CCCC1)c1cc(-c2ccc(F)cc2)nc2ccccc12	3	-6	-4	-8	-3	-3
O=C1C(Cc2ccccc2)Nc2ncnc(N3CCc4ccccc4C3)c2N1Cc1ccc(Cl)cc1 (configuration not stated)	-8	-8	.	4	.	19
CC(C)c1ccc(C(CC(=O)c2ccc(Cl)cc2)C(=O)O)cc1 (configuration not stated)	-14	-2	-1	5	-1	38*
C[C@@]12CCC[C@@](C)(C(=O)O)C1CC[C@@]13C[C@@H](NCc4ccccc4)[C@@](C)(CCC12)C3 (some centres not stated)	-4	6	.	1	.	5
O=S(=O)(c1ccc(Br)cc1)N1CCC2(CC1)OCCO2	8	7	-1	-2	-1	27*
NNC(=O)c1cc(O)c(O)c(O)c1	2	10	-4	30*	-2	7
COc1ccc(-c2ccc(C(=S)N3CCN(C(C)=O)CC3)o2)cc1	1	12	8.5*	0	-2	-1
S=c1[nH]nc(-c2cccnc2)n1/N=C/C=C/c1ccco1	5	11	-2	19	5	1
Cc1cc(=O)oc(C)c1C(=O)OCC(=O)c1ccc(Cl)c(Cl)c1	0	13	5.3*	8	1	-5
CCN1CCN(c2nnc(-c3ccccc3)c3ccccc23)CC1	-1	7	-2	2	0	7
OCc1cccc[n+]1Cc1ccccc1	13	-5	.	-4	.	0
OC[C@@H]1CC[C@@H](Cc2ccc(-c3ccccc3)cc2)O1	0	-4	.	10	.	4
Cc1cc(C)c(NC(=O)CSc2nnc(SCC(=O)Nc3c(C)cc(C)cc3C)n2N)c(C)c1	-5	10	7.2*	-2	-4	-2
CC1CCN(S(=O)(=O)c2ccc(N=NC3=C(O)CC(C)(C)CC3=O)cc2)CC1	-7	3	-2	3	0	45*
C=C1[C@@H](O)[C@H](CC(C)C)N(Cc2ccccc2Br)S1(=O)=O	7	2	.	.	.	1
Cc1ccc(NC(C)c2cc(Cl)ccc2O)cc1 (configuration not stated)	-4	2	0	0	1	28*
Cc1[nH]c2ccccc2c1/C=N/Nc1ccc(F)cc1F	.	.	0	9	0	.
COc1ccc(S(=O)(=O)Oc2ccc3ccccc3c2)cc1	2	12	-3	0	-2	7
CCNc1nc(Oc2ccc(OC)cc2)cc(C(F)(F)F)n1	7	8	-2	33*	-1	-2
Cc1ccc(N(C(=O)CNC(=O)c2ccco2)C(C(=O)NCC2CCCO2)c2ccccc2)c(C)c1 (configuration not stated)	-2	1	-3	7	-3	4
O=C1c2ccccc2S(=O)(=O)N1CC(O)COc1ccc(Br)cc1 (configuration not stated)	-9	16	5.3*	3	0	11
COc1ccc(/C=C(\NC(=O)c2cccs2)C(=O)NN)cc1OC	-8	3	-5	.	-6	4
